Results from publication PMC4235474 (Clinical Pharmacology : Advances and Applications, 2014).
“And” between values parts separate entries of the source, which are not always exact repeats. Identical values can stand only once. Like-named read-outs stand apart in the source and are kept apart here. Marks after values point to notes of the source that are not given here.

Columns and labels:
[1] = Multiple-dose steady-state plasma pharmacokinetics; format: in vivo, healthy subjects (human); conditions: for Coefficient of variation (intersubject variability) for exposure parameters (AUC0–24, Cmax, Cmin): apixaban 2.5 mg BID
factor Xa = factor Xa (Bos taurus, UniProt P00743); test: Steady-state plasma anti-factor Xa activity; format: in vivo, healthy subjects (human); conditions: for slope of concentration–AXA linear regression: AXA versus plasma concentration, P<0.0001 between drugs; for intercept in regression equation anti-FXa vs plasma concentration / slope in regression equation anti-FXa vs plasma concentration: Figure 4 regression equation; for AXA Tpeak median (min–max): time of peak anti-FXa activity, day 4 steady state; for AXA AUC(0–24) G mean (CV): 0 to 24 hours after morning dose, rivaroxaban 10 mg QD
healthy subjects = test: Safety and tolerability; format: in vivo, human; conditions: for deaths or serious AEs: during the study; for number of subjects reporting AEs: of 14 subjects; for tolerability: rivaroxaban 10 mg QD, apixaban 2.5 mg BID for 4 days
Outline: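 Randomized open-label two-period crossover in healthy volunteers housed in a clinical unit. Each took two oral factor Xa inhibitors for 4 days: one at 2.5 mg twice daily, the other at 10 mg once daily. Physical exam, vital signs, 12-lead ECG and blood/urine labs were done at screening, before each period and at discharge. AEs were monitored throughout, MedDRA-coded, and graded for severity, onset, drug relationship and outcome.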

[2] = cited from earlier work; for fluctuation in mean concentrations / mean terminal half-life: apixaban 2.5 mg BID, multiple ascending dose study
[3] = cited from earlier work
[4] = VTEp patients; cited from earlier work
prothrombin time = conditions: at a concentration of 1,000 ng/mL; cited from earlier work
[5] = day 4 steady state, rivaroxaban 10 mg QD
[6] = day 4 steady state, rivaroxaban 10 mg QD, apixaban 2.5 mg BID oral, N=14

Sequence of factor Xa (P00743 234-492 limits assumed): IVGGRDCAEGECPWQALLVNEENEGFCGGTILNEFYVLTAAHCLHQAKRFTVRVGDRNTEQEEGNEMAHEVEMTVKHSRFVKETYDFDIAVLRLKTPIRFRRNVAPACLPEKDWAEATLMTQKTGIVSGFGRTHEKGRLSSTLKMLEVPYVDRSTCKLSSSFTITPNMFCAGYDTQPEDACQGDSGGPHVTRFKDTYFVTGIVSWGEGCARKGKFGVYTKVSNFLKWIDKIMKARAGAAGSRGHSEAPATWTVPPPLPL
Sequence of factor Xa (P00743 41-180 partner limits assumed): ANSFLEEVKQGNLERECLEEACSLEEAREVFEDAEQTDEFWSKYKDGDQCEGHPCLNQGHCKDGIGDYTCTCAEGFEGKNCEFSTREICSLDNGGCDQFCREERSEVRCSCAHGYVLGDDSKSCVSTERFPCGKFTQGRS

For COc1ccc(-n2nc(C(N)=O)c3c2C(=O)N(c2ccc(N4CCCCC4=O)cc2)CC3)cc1 [Apixaban, apixaban], the “T1/2 Mean (SD), terminal half-life” value ([1]; after last dose on day 4 (apixaban: evening dose; rivaroxaban: morning dose), N=14) was 8.65 (2.19) ^* h, the “Coefficient of variation (intersubject variability) for exposure parameters (AUC0–24, Cmax, Cmin)” value [1, 5] was 20%–24% and the “Cmax G mean (%CV)” value [1, 6] was 80.5 (23) ng/mL. For the same compound, the Tmax ([1]; human, plasma, oral) was 2 h, the AUC(0-t) ([1]; human, plasma, oral, 2.5 mg) was 527 ng·h/mL and the “AXA AUC(0–12) G mean (CV)” value (factor Xa; 0 to 12 hours after morning dose, day 4, apixaban 2.5 mg BID, N=14) was 7.42 (21) IU · h/mL. For the same compound, the “slope of concentration–AXA linear regression” value (factor Xa) was 0.0134 IU/ng, the “intercept in regression equation anti-FXa vs plasma concentration” value (factor Xa) was 0.02753 and the “slope in regression equation anti-FXa vs plasma concentration” value (factor Xa) was 0.01342. For the same compound, the “AXA T1/2 Mean (SD)” value (factor Xa; determined after evening dose on day 4, apixaban 2.5 mg BID) was 8.9 h and 8.91 (2.46) ^‡ h, the “AXA Tpeak median (min–max)” value (factor Xa; N=14) was 2.00 (1.00–3.00) h and the “AXA Tpeak median (min–max)” value (factor Xa; N=14, listed as apixaban) was 2 h. The “deaths or serious AEs” value (healthy subjects) was “No deaths or serious AEs”, the “number of subjects reporting AEs” value (healthy subjects) was “eight” and the tolerability (healthy subjects) was “well-tolerated”. For the same compound, the “time to steady state” value ([2]; BID dosing) was 2 to 3 days, the “fluctuation in mean concentrations” value ([2]; Japanese subjects) was ~ 4.2 and the mean terminal half-life ([2]; Japanese subjects) was 9.7 h. For the same compound, the “fluctuation in mean concentrations” value ([2]; Western subjects) was ~ 3.0, the mean terminal half-life ([2]; Western subjects) was 8.1 h and the terminal half-life [2] was ~ 12 hours. For the same compound, the “time to maximal plasma concentrations after administration” value [2] was ~ 3 hours, the accumulation ([2]; following BID dosing) was < 2 fold and the bioavailability ([2]; not significantly influenced by dose or meals) was ~ 50%. For the same compound, the Protein binding [3] was ~ 87%.

With O=C(NC[C@H]1CN(c2ccc(N3CCOCC3=O)cc2)C(=O)O1)c1ccc(Cl)s1 [Rivaroxaban, rivaroxaban] the “AUC0–24 at steady state, rivaroxaban higher than apixaban” value ([1]; daily AUC) was ~ 17%, the “Cmax, rivaroxaban relative to apixaban (higher)” value ([1]; day 4) was ~ 2 fold and the “Cmin, rivaroxaban lower than apixaban” value ([1]; day 4) was ~ 40%. The “Coefficient of variation (intersubject variability) for exposure parameters (AUC0–24, Cmax, Cmin)” value [1, 5] was 29%–46%, the “Cmin G mean (%CV)” value [1, 6] was 10.1 (39) ng/mL and the “Cmax/Cmin ratio, rivaroxaban relative to apixaban” value ([1]; geometric mean ratio, 90% CI: 2.82–4.61) was 3.6 fold. The “AXA AUC(0–24) G mean (CV)” value (factor Xa; day 4, apixaban 2.5 mg BID, N=14) was 17.8 (29) IU · h/mL, the “AXA AUC(0–24) G mean (CV)” value (factor Xa; day 4, apixaban 2.5 mg BID, N=14, listed as rivaroxaban) was 17.8 IU · h/mL and the “slope of concentration–AXA linear regression” value (factor Xa) was 0.0172 IU/ng. For the same compound, the “intercept in regression equation anti-FXa vs plasma concentration” value (factor Xa) was −0.03215, the “slope in regression equation anti-FXa vs plasma concentration” value (factor Xa) was 0.01719 and the “AXA AUC(0–24), rivaroxaban higher than apixaban” value (factor Xa; geometric mean) was ~ 34%. The “AXA AUC(0–24), rivaroxaban relative to apixaban (higher)” value (factor Xa; steady state) was ~1.3 fold, the “Peak AXA, rivaroxaban relative to apixaban (higher)” value (factor Xa; steady state) was ~ 2.5 fold and the “trough AXA, rivaroxaban lower than apixaban” value (factor Xa; steady state) was ~ 30%. For the same compound, the “AXA Tpeak median (min–max)” value (factor Xa; N=14) was 2.00 (1.00–3.00) h, the “AXA Tpeak median (min–max)” value (factor Xa; N=14, listed as rivaroxaban) was 2 h and the “number of AEs reported” value (healthy subjects; after start of study medication, 14 subjects, all mild) was “Twelve”. For the same compound, the “deaths or serious AEs” value (healthy subjects) was “No deaths or serious AEs”, the “number of subjects reporting AEs” value (healthy subjects) was “seven” and the tolerability (healthy subjects) was “well-tolerated”. The terminal half-life [2] was ~ 10 hours, the “time to maximal plasma concentrations after administration” value [2] was ~ 3 hours and the bioavailability ([2]; depending on dose and administration with a meal) was 66%–100%. The accumulation ([2]; following QD administration) was “does not show appreciable accumulation”, the half-life ([2]; rivaroxaban 5 mg QD, healthy subjects) was 8.4 h and the Protein binding [3] was ~ 93%. For the same compound, the Cmax/Cmin ratio [4] was ~ 7 and the “effect in the prothrombin time assay” value (prothrombin time) was “greater effect than apixaban”.
